Most compounds without a hit are left out; they make up all but 4.7% or so of the library.
KCC2 mod: modulates chloride dependent transport by human KCC2; B-score of Tl+ flux slope (higher = more flux/activation; lower = inhibition) at 10 µM; Q9H2X9; AID 1456; hit rate 2.2% among 190,000; KCC2 cells, thallium flux FluoZin-2 fluorescence;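 active = thallium flux slope and its plate-corrected score both differing from the plate sample mean at a set confidence after two filtering rounds, in either direction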;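 note: slope of fluorescence scaled to starting intensity during 10 to 20 s after thallium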
Target sequence (Q9H2X9 whole entry, looked up): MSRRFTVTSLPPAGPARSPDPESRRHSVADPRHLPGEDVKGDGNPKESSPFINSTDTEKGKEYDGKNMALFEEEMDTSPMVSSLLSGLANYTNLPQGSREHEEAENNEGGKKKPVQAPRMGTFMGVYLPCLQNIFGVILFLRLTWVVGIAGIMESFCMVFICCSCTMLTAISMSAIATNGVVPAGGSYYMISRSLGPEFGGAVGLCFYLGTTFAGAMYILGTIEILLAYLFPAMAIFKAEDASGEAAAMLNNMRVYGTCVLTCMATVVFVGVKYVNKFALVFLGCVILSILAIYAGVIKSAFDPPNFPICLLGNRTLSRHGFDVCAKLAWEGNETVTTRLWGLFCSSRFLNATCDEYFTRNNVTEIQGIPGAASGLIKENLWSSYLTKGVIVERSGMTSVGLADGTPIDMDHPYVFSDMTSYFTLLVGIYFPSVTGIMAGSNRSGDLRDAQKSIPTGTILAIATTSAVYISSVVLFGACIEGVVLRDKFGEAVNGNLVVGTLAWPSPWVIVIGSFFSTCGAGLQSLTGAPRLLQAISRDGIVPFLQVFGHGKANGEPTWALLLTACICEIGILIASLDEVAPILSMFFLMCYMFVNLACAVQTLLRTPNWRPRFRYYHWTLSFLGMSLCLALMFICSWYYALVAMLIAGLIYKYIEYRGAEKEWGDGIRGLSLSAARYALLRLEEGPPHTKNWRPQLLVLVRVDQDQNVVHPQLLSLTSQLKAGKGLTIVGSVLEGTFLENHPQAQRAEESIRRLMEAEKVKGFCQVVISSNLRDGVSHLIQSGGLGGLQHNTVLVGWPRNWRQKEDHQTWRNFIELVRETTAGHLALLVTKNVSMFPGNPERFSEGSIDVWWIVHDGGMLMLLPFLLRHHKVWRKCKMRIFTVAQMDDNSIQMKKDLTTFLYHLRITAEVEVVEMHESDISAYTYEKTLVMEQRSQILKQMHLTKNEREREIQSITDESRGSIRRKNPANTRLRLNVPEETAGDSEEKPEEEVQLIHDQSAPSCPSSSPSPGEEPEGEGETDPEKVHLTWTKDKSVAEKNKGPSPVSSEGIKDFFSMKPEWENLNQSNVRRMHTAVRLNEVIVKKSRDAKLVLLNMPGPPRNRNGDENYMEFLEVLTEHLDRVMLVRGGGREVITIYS
RGS4 pot: RGS4 potentiation or activation; AID 463111; B-score at 10 µM; hit rate 0.92% among 310,000; HEK293 M3R/inducible RGS4, carbachol calcium flux Fluo4; stronger effect = lower value;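 active = B-score of the integrated calcium signal more than 4 SD below the library mean, with starting fluorescence not abnormally high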;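 note: negative B-score means reduced calcium response which marks RGS4 activation or potentiation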
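Material: M3R-expressing HEK293 line, RGS4 induced by doxycycline | Schedule: Overnight RGS4 induction, 30 min dye load 37 °C, 20 min compound RT | Measured by: Fluo4 fluorescence kinetic imaging of calcium | Read-out: Integrated calcium ratio converted to B score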
RGS4 block: inhibitors of human RGS4; HEK293 M3R/RGS4 inducible, Fluo-4 calcium flux; stronger effect = higher value; triggered by carbachol at its EC20; B-score at 10 µM; hit rate 0.45% among 310,000; AID 463165;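 active = B-score, a plate-corrected calcium signal, over three deviations above library mean, with baseline fluorescence within five deviations of library mean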;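 note: RGS4 expression induced by doxycycline in cells with stable M3 receptor; B-score is computed from the integrated fluorescence ratio over baseline after carbachol; higher B-score means a larger calcium signal and so more RGS4 inhibition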
MrgX1 PAM: allosterically activates human MrgX1 receptor signaling. Q96LB2. MrgX1-HEK293, Fluo-4 calcium flux, FDSS; stronger effect = higher value. B-score at 10 µM. hit rate 0.63% among 310,000. AID 588675;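 active = plate-corrected calcium response at least 3 library SD above typical, normal starting fluorescence, not activating the receptor alone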;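 note: compound read alongside a low EC10 to EC30 dose of BAM8-22 agonist; peak minus trough fluorescence over baseline measured at the second addition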
MrgX1 agonist: agonists of human MrgX1 receptor; Q96LB2; AID 588627; hit rate 0.44% among 310,000; B-score at 10 µM; MrgX1-HEK293 cells, Fluo-4 calcium fluorescence, agonist mode; stronger effect = higher value;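 active = calcium response B-score plate-corrected fluorescence ratio at least 3 library SD, with starting fluorescence B-score inside 5 SD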
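Material – MrgX1-expressing HEK293 cells · Input – 15,000 cells seeded per well · Dosing – compound as first of three additions · Times – overnight seeding, then 1 h dark dye loading · Measured by – kinetic Fluo-4 NW fluorescence of intracellular calcium · Read-out – B-scored fluorescence response ratio · Benchmarks – positive and negative control wells on each plate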
MrgX1 antag: antagonists of human MrgX1 receptor; Q96LB2; MRGX1-HEK293 calcium flux, Fluo-4, BAM8-22 antagonism; stronger effect = lower value; B-score at 10 µM; hit rate 1.3% among 310,000; AID 588676;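 active = calcium-response B-score plate-corrected more than 3 library SD below zero, starting fluorescence within 5 deviations, no agonist response on first addition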;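 note: peak minus trough fluorescence over baseline after final BAM8-22 challenge near maximal dose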
KCC2 sec1: KCC2 (human) modulation, secondary assay; shares compounds with KCC2 mod; normalised thallium flux (F/F0 slope) at 10 µM; hit rate 15% among 3,700; HEK293-KCC2, thallium flux, FluoZin2 fluorescence; stronger effect = higher value;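 active = thallium flux slope above the same plate's solvent-only control mean plus 3 SD; inconclusive = the two replicate wells disagree; inactive = no significant difference from solvent-only control wells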
KCC2 bumet counter: bumetanide-insensitive thallium flux in KCC2 cells with ouabain, counter-screen; AID 1714; normalized thallium flux at 10 µM; hit rate 49% among 3,700; shares compounds with KCC2 mod; HEK293-KCC2 + bumetanide/ouabain, thallium flux FluoZin2; stronger effect = higher value;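 active = thallium entry rate above the same plate's blocked-transporter control wells by more than 3 SD; inconclusive = the two repeat wells disagree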;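 note: raw slope of fluorescence over initial fluorescence between 10 and 20 s after thallium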
KCC2 secondary2: confirmation of human KCC2 transport modulators. shares compounds with KCC2 mod. HEK293-KCC2, thallium flux FluoZin2 fluorescence; actives lie on both sides; F/F0 rise rate, 10–20 s post-thallium. normalized thallium flux at 10 µM. hit rate 23% among 3,700. AID 1715;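 active = thallium flux slope more than 3 SD above or below the plate's solvent-only control mean, mostly below; inconclusive = the two repeat wells disagreed; inactive = no significant shift from solvent-only controls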
HEK293 Tl flux: parental HEK flux effect, counter-screen; thallium flux rate (normalised fluorescence) at 10 µM; hit rate 46% among 3,700; HEK293 parental cells, thallium flux FluoZin2, ouabain; baseline-ratio fluorescence slope, 10–20 s after thallium; shares compounds with KCC2 mod;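 active = thallium flux rate significantly above the same plate's solvent-only control wells, beyond their mean plus 3 SD; inconclusive = the two replicate wells gave conflicting results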
KCC2 ouabain: KCC2 (human) modulation, ouabain retest | shares compounds with KCC2 mod | HEK293-KCC2, thallium flux FluoZin2 fluorescence; bidirectional: low = inhibitor, high = activator | raw Tl+ flux slope (below DMSO = inhibition, above = activation) at 10 µM | hit rate 48% among 3,700;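 active = thallium flux slope beyond 3 SD from same-plate DMSO control mean in most replicates, usually higher, sometimes lower; inconclusive = repeat tests gave conflicting results; inactive = no significant difference from controls in most replicates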;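 note: slope of initial-normalized fluorescence between seconds 10 and 20 after thallium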
HEK counter2: counter-screen for KCC2 modulators: effect in parental HEK293 cells. hit rate 33% among 3,700. thallium flux FluoZin-2 fluorescence slope. AID 1718. shares compounds with KCC2 mod. thallium flux slope at 10 µM;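 active = thallium flux slope above the same plate's solvent-control mean plus 3 SD in both duplicate wells; inconclusive = duplicate wells that disagreed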;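 note: run without ouabain in cells lacking the KCC2 cotransporter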
Large screens that a line does not name were inactive (follow-up assays come after a bar, where shown).

O=C(c1ccc(O)cc1)c1ccc(C(=O)c2ccc(O)cc2)cc1	none | KCC2 sec1 inactive | KCC2 bumet counter inactive | KCC2 secondary2 inactive | HEK293 Tl flux inactive | KCC2 ouabain inactive | HEK counter2 inactive
Cc1ccc(-n2nnnc2SCC(=O)N2CCc3ccccc3C2)cc1	KCC2 mod -3.61 | KCC2 sec1 inactive | KCC2 bumet counter inactive | KCC2 secondary2 inactive | HEK293 Tl flux inactive | KCC2 ouabain 0.0211 | HEK counter2 inactive
Cc1sc2nc(CSc3ccc([N+](=O)[O-])cc3)[nH]c(=O)c2c1C	none
COc1ccc(-c2nnc(-c3ccc(OCC(C)C)cc3)o2)cc1	KCC2 mod -5.5 | KCC2 sec1 inactive | KCC2 bumet counter inactive | KCC2 secondary2 inactive | HEK293 Tl flux inactive | KCC2 ouabain inactive | HEK counter2 inactive
O=C(NC1CCCCCC1)c1ccc[nH]c1=S	KCC2 mod 12 | KCC2 sec1 0.013 | KCC2 bumet counter 0.039 | KCC2 secondary2 inactive | HEK293 Tl flux 0.016 | KCC2 ouabain 0.038 | HEK counter2 0.011
Cn1c(C(=O)OC(C(=O)NC2CCCC2)c2cccnc2)cc2sccc21 (configuration not stated)	KCC2 mod -2.7 | KCC2 sec1 inactive | KCC2 bumet counter inactive | KCC2 secondary2 inactive | HEK293 Tl flux inactive | KCC2 ouabain 0.045 | HEK counter2 0.011
CN(C(=O)c1ccc(-c2nn(C)c(=O)c3ccccc23)cc1)C1CCCCC1	none (no result: KCC2 mod)
COCCNC(=O)CSc1ncnc2sc(-c3ccccc3)cc12	KCC2 mod 7.5 | KCC2 sec1 inactive | KCC2 bumet counter 0.021 | KCC2 secondary2 inactive | HEK293 Tl flux 0.014 | KCC2 ouabain 0.022 | HEK counter2 0.017
CC1=C(C(=O)Nc2ccccc2)C(c2ccco2)C(C#N)=C(SCc2ccccc2)N1 (configuration not stated)	none (no result: KCC2 mod) | KCC2 sec1 inactive | KCC2 bumet counter inactive | KCC2 secondary2 inactive | HEK293 Tl flux inactive | KCC2 ouabain inactive | HEK counter2 inactive
O=c1c2ccccc2[nH]c(=S)n1CCN1CCc2ccccc2C1	KCC2 mod 58 | KCC2 sec1 0.018 | KCC2 bumet counter 0.13 | KCC2 secondary2 inactive | HEK293 Tl flux 0.036 | KCC2 ouabain 0.069 | HEK counter2 0.015
C=CCn1c(-c2ccc(Cl)cc2)c[nH]c1=S	KCC2 mod 5.2 | KCC2 sec1 inconclusive | KCC2 bumet counter 0.029 | KCC2 secondary2 inactive | HEK293 Tl flux 0.011 | KCC2 ouabain inactive | HEK counter2 inconclusive
COC(=O)c1ccc(CSc2ncnc3sc(C)c(C)c23)o1	KCC2 mod 50.7 | KCC2 sec1 0.0113 | KCC2 bumet counter 0.1 | KCC2 secondary2 0.0698 | HEK293 Tl flux 0.0645 | KCC2 ouabain 0.0843 | HEK counter2 0.0498
N#CC1=C(N)NC(=S)C(C(N)=O)C1c1ccccc1F (configuration not stated)	none
O=c1cc(-c2ccccc2Cl)oc2ccc([N+](=O)[O-])c(O)c12	none
O=C(NNC(=O)c1ncc(Cl)c(Cl)c1Cl)c1ccc(F)cc1	none (no result: KCC2 mod)
O=C(NCCc1ccccn1)C1CCCN1S(=O)(=O)c1ccc(Cl)cc1 (configuration not stated)	none (no result: KCC2 mod)
Cc1cccc(NC(=O)c2ccccn2)c1C	none (no result: KCC2 mod)
Cc1ccc(S(=O)(=O)N2CCOCC2)cc1NC(=O)CSc1nnc2cc(C)c3ccccc3n12	none
O=C(CN1C(=O)C2C3C=CC(C3)C2C1=O)NCCN1CCCc2ccccc21 (configuration not stated)	KCC2 mod 4.55 | KCC2 sec1 inactive | KCC2 bumet counter inactive | KCC2 secondary2 inactive | HEK293 Tl flux inactive | KCC2 ouabain inactive | HEK counter2 inactive
Fc1ccccc1COc1ccc(Br)cc1CNCc1ccncc1	KCC2 mod -3.3, RGS4 pot -9.6 | KCC2 sec1 inconclusive | KCC2 bumet counter inactive | KCC2 secondary2 inactive | HEK293 Tl flux inactive | KCC2 ouabain 0.014 | HEK counter2 inactive
COc1ccccc1NC(=O)C(=O)/C=C(\O)c1ccccc1	KCC2 mod 73 | KCC2 sec1 inconclusive | KCC2 bumet counter 0.088 | KCC2 secondary2 0.062 | HEK293 Tl flux 0.052 | KCC2 ouabain 0.064 | HEK counter2 0.041
Cc1cccc(-n2c(-c3csc4ccccc34)n[nH]c2=S)c1	KCC2 mod 17.1 | KCC2 sec1 0.0128 | KCC2 bumet counter 0.0694 | KCC2 secondary2 inactive | HEK293 Tl flux 0.0256 | KCC2 ouabain 0.0549 | HEK counter2 inconclusive
Cc1cc2nnc(SCC(=O)Nc3cc(S(=O)(=O)N4CCOCC4)ccc3Cl)n2c2ccccc12	KCC2 mod -4.7 | KCC2 sec1 inactive | KCC2 bumet counter inconclusive | KCC2 secondary2 0.024 | HEK293 Tl flux 0.0057 | KCC2 ouabain 0.013 | HEK counter2 0.0082
CCOC(=O)c1c(C)n(-c2ccccc2)c2ccc(OCCN(C)C)cc12	none (no result: KCC2 mod)
Cn1cc(C(=O)C(=O)N2CCCc3ccccc32)c2ccccc21	KCC2 mod -4.4 | KCC2 sec1 inactive | KCC2 bumet counter inactive | KCC2 secondary2 0.024 | HEK293 Tl flux inactive | KCC2 ouabain inactive | HEK counter2 inactive
CC(C)OCCCNC(=O)c1cc2c(s1)CS(=O)(=O)C2	none (no result: KCC2 mod) | KCC2 sec1 inactive | KCC2 bumet counter inactive | KCC2 secondary2 inactive | HEK293 Tl flux inactive | KCC2 ouabain inactive | HEK counter2 inactive
O=C(NCC1CCCO1)c1ccc(F)c2ccccc12 (configuration not stated)	none (no result: KCC2 mod)
CNC(=S)N/N=C/c1c(Cl)cccc1Cl	KCC2 mod 5.4 | KCC2 sec1 inactive | KCC2 bumet counter 0.014 | KCC2 secondary2 inactive | HEK293 Tl flux 0.016 | KCC2 ouabain inactive | HEK counter2 0.013
CC(C)Oc1cccc(C(=O)C2CCCN(C(=O)c3ccnn3C)C2)c1 (configuration not stated)	none
S=c1nccc(-c2ccc3c(c2)CCO3)[nH]1	KCC2 mod 4.6 | KCC2 sec1 inactive | KCC2 bumet counter 0.011 | KCC2 secondary2 inactive | HEK293 Tl flux 0.013 | KCC2 ouabain 0.021 | HEK counter2 0.016

Source: PubChem BioAssay (several laboratories)
